Data from ChEMBL document CHEMBL1156484, “Hot spots in prion protein for pathogenic conversion” (Proc Natl Acad Sci U S A, 2007).
Activity calls are given as the source filed them. The rule behind the calls is not given here.

Assays:
cells [1] = format: functional, cell-based; details: Mus musculus, GT1-7
[2] = Cytotoxicity against mouse GT1-7 cells at 1 uM; format: cell-based; details: gt1-7, 1 µM
GT1-7 = test: Effect on cellular form PrP expression in mouse GT1-7 cells; format: functional, cell-based
How it was run: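 Uninfected GT1-7 mouse neuronal cells (~2 × 10^5 per well) treated 15 h after plating, from 100 mM DMSO stocks diluted in medium (solvent control 0.1%), for 72 h. Lysates in Triton X-100/DOC buffer, normalized to 2 mg protein/ml. PrPC detected by Western blot with SAF32 antibody and ECL, then scanned.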

cells [3] = format: functional, cell-based; details: Mus musculus, GT1-7, 72 h
Mus musculus [4] = test: Survival of intraventricularly dosed mouse infected with human transmissible spongiform encephalopathies agent Fukuoka1 at 250 ug/kg, after 70 to 98 days post-infection; format: functional
How it was run: (§1)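 4-week-old male ddY mice inoculated in the right temporal lobe with 20 μl of 10% FK-1 (Fukuoka-1) infected brain homogenate. Drug in 5% glucose/saline (10 mg/ml stock, 0.2-μm filtered) given at 250 μg/kg per day by intraventricular osmotic-pump infusion over the stated d.p.i. window. Vehicle-only controls. Mice examined daily for neurological signs; survival analysed by Kaplan–Meier.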

Mus musculus [5] = organism: Mus musculus; test: Binding affinity to recombinant mouse cellular form PrP (23-231)
Mus musculus [6] = organism: Mus musculus; test: Stabilization of recombinant mouse cellular form PrP (23-231) conformation at 10 uM
Mus musculus [7] = test: Survival of intraventricularly dosed mouse infected with human transmissible spongiform encephalopathies agent Fukuoka1 at 250 ug/kg, after 42 to 70 days post-infection; format: functional
How it was run: as §1

Structure (SMILES)	IC50 (cells [1]) [µM]	Activity [2]	other results
CCN(CCO)CCNc1ccc(C)c2sc3ccccc3c(=O)c12	> 100	Toxic	
COc1ccccc1C(=O)c1c(C(=O)O)ccc2ccccc12	> 100	Toxic	
COc1ccc(NC(=O)c2cc(Br)ccc2I)cc1Cl	> 100	Toxic	
CC1CCCN(C(=O)Nc2ccc(Cc3ccc(NC(=O)N4CCCC(C)C4)cc3)cc2)C1 (configuration not stated)	> 100	Toxic	
C[C@]12CCC(=O)C=C1CC[C@@H]1[C@@H]2[C@@H](O)C[C@@]2(C)[C@H]1CC[C@]2(O)C(=O)COC(=O)CCC(=O)O [HYDROCORTISONE HEMISUCCINATE ANHYDROUS]	> 100	Toxic	
O=C(Nc1ccc(Cc2ccc(NC(=O)C(Cl)(Cl)Cl)cc2)cc1)C(Cl)(Cl)Cl	> 100	Toxic	
O=C(c1cccc(I)c1)c1cccc(I)c1	> 100	Toxic	
O=C(CN1CCCCC1)Nc1ccc(Cc2ccc(NC(=O)CN3CCCCC3)cc2)cc1	> 100	Toxic	
O=C(O)/C=C/C(=O)Nc1ccc(Cc2ccc(NC(=O)/C=C/C(=O)O)cc2)cc1	> 100	Toxic	
CS(=O)(=O)O[C@H]1C[C@H](n2cc(F)c(=O)[nH]c2=O)O[C@@H]1CO	> 100	Toxic	
O=C1C=CC(=O)N1c1ccc(Cc2ccc(N3C(=O)C=CC3=O)cc2)cc1	> 100	Toxic	
O=C(Nc1ccc(I)cc1C(=O)O)c1ccc(Cl)cc1	> 100	Toxic	
O=C(c1ccc(I)c([N+](=O)[O-])c1)c1ccc(I)c([N+](=O)[O-])c1	> 100	Toxic	
C=CCSC1=N/C(=C\c2ccccc2Br)C(=O)S1	> 100	Toxic	
Cc1c(NC(=O)c2cccc(I)c2)ccc([N+](=O)[O-])c1C	> 100	Toxic	
O=C(O)c1ccc(C(=O)O)c(C(=O)Nc2ccc3c(c2)-c2ccccc2C3)c1	> 100	Toxic	
O=C(Nc1cc(Cl)c(Cl)cc1Cl)Nc1cc(Cl)c(Cl)cc1Cl	> 100	Toxic	
Cc1nc2c(n1CCO)C(=O)c1nc(C)n(CCO)c1C2=O	> 100	Toxic	
O=C(CCl)Nc1ccc(Cc2ccc(NC(=O)CCl)cc2)cc1	> 100	Toxic	
COc1ccc(C(=O)NNC(=O)c2ccc(OC)c(I)c2)cc1Br	> 100	Toxic	
O=C(Nc1ccc(NC(=O)c2cccc3ccccc23)cc1)c1cccc2ccccc12	> 100	Toxic	
CC(=O)CC(=O)Nc1ccc(Cc2ccc(NC(=O)CC(C)=O)cc2)cc1	> 100	Toxic	

Structure (SMILES)	IC50 (cells [1]) [µM]	Activity [2]	other results
O=C(N/N=C/c1cc(Cl)cc(Cl)c1O)c1cccc(I)c1	> 100	Toxic	
COc1ccc(C(=O)N=C2C=C(Br)C(=O)C(Br)=C2)cc1	> 100	Toxic	
CC(=O)Nc1ccc(Cc2ccc(NC(C)=O)cc2)cc1	> 100	Toxic	
Cc1ccc(N2C(=O)c3ccc(C(=O)OCC(C)C)cc3C2=O)cc1C	> 100	Toxic	
O=c1n(S(=O)(=O)c2ccc(Cl)cc2)c2ccccc2n1S(=O)(=O)c1ccc(Cl)cc1	> 100	Toxic	
O=C(Nc1ccc(I)cc1)c1ccccc1I	> 100	Toxic	
C=CCc1cc(/C=C2/C(=O)NC(=S)N(CC=C)C2=O)cc(OC)c1O	> 100	Toxic	
O=C(Nc1ccc2ccccc2c1)c1cccc(C(=O)Nc2ccc3ccccc3c2)c1	> 100	Toxic	
O=C(CN1CCOCC1)Nc1ccc(Cc2ccc(NC(=O)CN3CCOCC3)cc2)cc1	> 100	Toxic	
COc1ccc(C(=O)c2ccc(Br)c([N+](=O)[O-])c2)cc1C	> 100	Toxic	
O=S(=O)(c1cc(Cl)cc(Br)c1O)c1cc(Cl)cc(Br)c1O	> 100	Toxic	
Cc1sc(C(O)c2sc(C)c(C)c2I)c(I)c1C	> 100	Toxic	
O=C(CN1CCCC1)Nc1ccc(Cc2ccc(NC(=O)CN3CCCC3)cc2)cc1			Activity (GT1-7): inactive; IC50 (cells [3]): 1.35 µM; Survival (Mus musculus [4]): 141.5 days; Activity (Mus musculus [5]): 3.9 ×10⁻⁶ M; Activity (Mus musculus [6]): Stable; Survival (Mus musculus [7]): 132.3 days
O=C1C=CC(=O)N1c1ccc(Cc2ccc(N3C(=O)C=CC3=O)c(Cl)c2)cc1Cl	> 100	Toxic	
Cc1ccc(C(=O)Nc2cccc([N+](=O)[O-])c2C)cc1I	> 100	Toxic	
CCCCOC(=O)c1ccc2c(c1)C(=O)N(c1ccc(Oc3ccccc3)cc1)C2=O	> 100	Toxic	
Cc1ccc(S(=O)(=O)Nc2ccccc2N(C)S(=O)(=O)c2ccc(C)cc2)cc1	> 100	Toxic	
Cc1ccc(N2C(=O)c3ccc(C(=O)OCC(C)C)cc3C2=O)cc1Cl	> 100	Toxic	
CCCCOC(=O)c1ccc(NC(=O)Nc2cc(C)ccc2C)cc1	> 100	Toxic	
O=C(Nc1ccc(I)cc1)c1cccc(I)c1	> 100	Toxic	
CC(=O)[C@H]1CC[C@H]2[C@@H]3C[C@H](O)[C@@H]4C[C@H](O)CC[C@]4(C)[C@H]3CC[C@]12C	> 100	Toxic	
O=C(Nc1ccc(Cc2ccc(NC(=O)c3cccc([N+](=O)[O-])c3)cc2)cc1)c1cccc([N+](=O)[O-])c1	> 100	Toxic	
